Screening data: PubChem, several laboratories
In the library only some 2% were active in any assay of this set; here they are far more common.
LMP1 NFkB inh: inhibitors of Epstein-Barr LMP1-induced NF-kappaB reporter | LMP1-induced NF-kappaB luciferase reporter cells, luminescence | inhibition, % at 12.5 µM | 0.69% of 350,000 active | AID 504558; in the data active = inhibition above about 41%
NR2E3 ag-1: activates human photoreceptor nuclear receptor NR2E3 | GST-NR2E3/biotin-RetCOR TR-FRET, 1536-well | AID 2300 | inhibition of corepressor binding, % at 4.78 µM | 0.12% of 320,000 active | Q9Y5X4;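 active = percent inhibition above the cutoff of mean plus 3 SD of all tested compounds, set per screening campaign, cut at about 20% in these data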
Target sequence (Q9Y5X4 whole entry, looked up): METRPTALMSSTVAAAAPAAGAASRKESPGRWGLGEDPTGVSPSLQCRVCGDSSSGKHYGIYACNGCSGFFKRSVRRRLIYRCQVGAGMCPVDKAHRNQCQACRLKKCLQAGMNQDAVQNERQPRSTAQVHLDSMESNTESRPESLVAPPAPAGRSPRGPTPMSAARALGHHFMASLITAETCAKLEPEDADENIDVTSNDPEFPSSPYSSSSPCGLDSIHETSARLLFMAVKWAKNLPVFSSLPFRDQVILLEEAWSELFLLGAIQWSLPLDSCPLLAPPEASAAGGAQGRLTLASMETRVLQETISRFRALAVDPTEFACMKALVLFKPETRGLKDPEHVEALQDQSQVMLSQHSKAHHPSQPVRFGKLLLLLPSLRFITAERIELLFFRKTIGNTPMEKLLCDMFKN
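Format: 1536-well format; test system: GST-NR2E3 and biotin-RetCOR proteins; read-out basis: percent inhibition of TR-FRET ratio; timing: 5 h incubation at 4 °C; detection: time-resolved FRET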
HIF act: HIF pathway transcriptional activation | U2OS HRE-luciferase reporter, luminescence; normalized: DMSO 0%, desferrioxamine 100% | activation, % at 7.5 µM (by protocol) | 0.32% of 300,000 active | AID 1910;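 active = mean activation of at least 10% of the iron chelator positive control signal, with at least half of replicates also reaching 10%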
NR2E3 ag-2: agonists of human NR2E3 nuclear receptor; CHO-S Gal4-NCOR/VP16-NR2E3 two-hybrid, luciferase; inhibition of corepressor binding, % at 3.98 µM; 0.35% of 360,000 active; Q9Y5X4;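 active = inhibition above the mean of all tested compounds plus 3 SD, cut at about 70% in these data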;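 also: higher means lower luciferase signal from less NR2E3 corepressor binding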
TROY signal inh: TROY signaling inhibition. Q293 LMP1-TROYcd NF-kB luciferase reporter, 4 h. 0.98% of 360,000 active. inhibition, % at 10 µM;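 active = compounds whose plate-normalised and pattern-corrected inhibition of the luciferase reporter signal at the single screening dose is 50% or more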
NR2E3 ag conf: NR2E3 agonism confirmed in two-hybrid assay; AID 624378; shares compounds with NR2E3 ag-2; CHO-S mammalian two-hybrid NR2E3-NCOR, luciferase luminescence; 51% of 2,300 active; inhibition, % at 3.98 µM;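 active = average inhibition above a cutoff equal to the mean inhibition of all tested compounds plus one SD, cut at about 70% in these data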
VP16 counter: GAL4-VP16 reporter inhibition in NR2E3 agonist counterscreen; CHO-S GAL4-VP16 luciferase reporter, luminescence; inhibition, % at 3.98 µM; AID 624379; shares compounds with NR2E3 ag-2; 29% of 2,300 active;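 active = mean inhibition above a cutoff equal to the average over all tested compounds plus one standard deviation, cut at about 70% in these data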;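 also: luciferase from a UAS reporter driven by GAL4-VP16 transactivation; higher means less reporter light so more repression of VP16 activity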
Each line names hits and unclear results; the compound was inactive in the other large screens (follow-up assays come after a bar, where shown).

CCCOc1ccc(OCC(=O)c2[nH]c(C)c(C(C)=O)c2C)cc1	NR2E3 ag-2 79 | NR2E3 ag conf 94 | VP16 counter 78
O=S(=O)(c1cccc(NC(=S)N2CCN(c3cccc(Cl)c3)CC2)c1)C(F)F	none | NR2E3 ag conf 80 | VP16 counter inactive
C/C(=N\OCC(=O)Nc1ccc2c(c1)OCCO2)c1ccc2c(c1)OCCO2	none
CCCOC(=O)c1ccc(OCC(O)Cn2c(C)nc3ccccc32)cc1 (stereo not drawn)	none (no result: NR2E3 ag-1) | NR2E3 ag conf inactive | VP16 counter inactive
CCOC(=O)c1c(NC(=O)C2C3CCC(O3)C2C(=O)O)sc2c1CCC(CC)C2 (stereo not drawn)	none
O=C(COc1ccc2ccccc2c1)NNC(=O)c1cnccn1	none
O=C(CSc1nnnn1-c1ccccc1)Nc1ncc(Cc2ccccc2Cl)s1	none
Cc1ccc(S(=O)(=O)Nc2ccc3nc(C)sc3c2)cc1	NR2E3 ag-2 72 | NR2E3 ag conf 88 | VP16 counter 76
CCOC(=O)C1=C(COC(=O)Cc2ccccc2)NC(=O)NC1C (stereo not drawn)	none
OCCCn1c(C(CO)Nc2nc(-c3ccc(Cl)cc3)cs2)nc2ccccc21 (stereo not drawn)	none
CC1(c2ccccc2)NC(=O)N(CC(=O)Nc2cc3c(cc2Br)OCCO3)C1=O (stereo not drawn)	none
Cc1ccc(C(=O)N/N=C\C=C\c2ccc(Br)cc2)cn1	none
CC(C)c1ccc(C(C)NC(=S)NC2CCCCC2)cc1 (stereo not drawn)	none (no result: NR2E3 ag-1) | NR2E3 ag conf inactive | VP16 counter inactive
CCOC(=O)N1CCN(C(=O)c2cc(COc3ccc4ncccc4c3)on2)CC1	none | NR2E3 ag conf 83 | VP16 counter 76
O=C(NCc1cccnc1)/C(=C/c1ccc(-c2ccc(Cl)cc2)o1)S(=O)(=O)c1ccccc1	NR2E3 ag-2 90, TROY signal inh 76 | NR2E3 ag conf inactive | VP16 counter inactive
O=C(c1cc(COc2cccc(C(F)(F)F)c2)on1)N1CCC(Oc2cccnc2)CC1	NR2E3 ag-2 78 | NR2E3 ag conf 92 | VP16 counter 75
N#CC(C#N)=Cc1cc2ccccc2nc1N1CCOCC1	none
Cc1cc(C2=NNC(=NC3CCCCC3)SC2)c(C)n1-c1c(C)n(C)n(-c2ccccc2)c1=O	none
CC(C)(C)c1cc[n+](/C(C(=S)Nc2ccccc2F)=C(/[O-])c2ccc3c(c2)OCCO3)cc1	none
Cc1ccc(N=c2c([N+](=O)[O-])nn(-c3ccc4c(c3)OCCO4)n2O)cc1F	LMP1 NFkB inh 49, NR2E3 ag-2 82, TROY signal inh 91 | NR2E3 ag conf inactive | VP16 counter inactive
CCc1ccc(-c2nc(CSCC(=O)N3CCN(c4ncccn4)CC3)c(C)o2)cc1	TROY signal inh 79 | NR2E3 ag conf 71 | VP16 counter inactive
Brc1cccc(-c2nnc(SCc3nc4ccccc4[nH]3)o2)c1	none
Cc1cccc(Nc2nc(N3CCOCC3)nc(N3CCOCC3)n2)c1	none | NR2E3 ag conf inactive | VP16 counter inactive
CC(=O)N1c2ccccc2C2CCCC[C@H]21 (stereo partly drawn)	none (no result: HIF act)
CCOC(=O)c1ccc(NS(=O)(=O)c2ccc3c(c2)NC(=O)CCS3)cc1	none
Cc1sc2ncnc(N3CCN(CCOc4ccc(Cl)cc4)CC3)c2c1C	NR2E3 ag-2 99 | NR2E3 ag conf 95 | VP16 counter 86
CN(C)S(=O)(=O)Oc1cccc(C(=O)Nc2ccc(Cl)cc2)c1	none | NR2E3 ag conf inactive | VP16 counter inactive
O=C(NC1CCCCCCC1)c1cc(COc2ccc3ncccc3c2)on1	LMP1 NFkB inh 49, NR2E3 ag-2 80 (no result: NR2E3 ag-1) | NR2E3 ag conf 95 | VP16 counter 88
COc1cc2c(oc(=O)c3cc(C)cc(OC)c32)c2c(C3OC(C)C(O)C(C)(O)C3O)ccc(O)c12 (stereo not drawn)	LMP1 NFkB inh 78 (no result: NR2E3 ag-1, HIF act) | NR2E3 ag conf 71 | VP16 counter inactive
CC(=O)OC[C@]12CC[C@H]3[C@@](C)(CC[C@H]4C(C)(C)CCC[C@]34C)[C@@H]1CC(C1=CC(=O)OC1O)O2 (stereo partly drawn)	NR2E3 ag-2 102, TROY signal inh 88 (no result: LMP1 NFkB inh, NR2E3 ag-1, HIF act) | NR2E3 ag conf 100 | VP16 counter 100
CCOC(=O)N1CCC(NC(=O)CSCc2nc(-c3ccc(OC)cc3)oc2C)CC1	none
COCCCNC(=S)Nc1ccc(CC(=O)O)cc1	none
CCOC(=O)C(=O)N/N=C/c1ccc(F)cc1	none
Nc1c(Cl)ncnc1N1CCCC1	none
CCC1Sc2ccc(S(=O)(=O)Nc3ccc(OC)c(OC)c3)cc2NC1=O (stereo not drawn)	NR2E3 ag-2 88 | NR2E3 ag conf 81 | VP16 counter inactive
COc1ccccc1-c1cc(C(=O)Nc2c(C)n(C)n(-c3ccccc3)c2=O)no1	none
CNc1nc(-c2ccc(S(=O)(=O)N3CCCCC3)cc2)cs1	none (no result: HIF act) | NR2E3 ag conf inactive | VP16 counter inactive
C[C@@H]1CN([C@@H](C)CO)C(=O)CCCn2cc(nn2)CO[C@H]1CN(C)S(=O)(=O)c1ccccc1F	none (no result: NR2E3 ag-1, HIF act)
CN(C)CCC(O)(c1ccccc1)c1ccccc1Cl (stereo not drawn)	none (no result: NR2E3 ag-1, HIF act)
CCOC(=O)C1=C(COC(=O)/C=C/c2ccc(O)c(OC)c2)NC(=O)NC1C (stereo not drawn)	none (no result: HIF act)
CC[C@H](C)C(=O)O[C@H]1C[C@@H](C)C=C2C=C[C@H](C)[C@H](CC[C@@H]3C[C@@H](O)CC(=O)O3)[C@H]21	none | NR2E3 ag conf inactive | VP16 counter inactive
Cc1c(/C(O)=C2/C(=O)C(=O)N(CCN3CCOCC3)C2c2ccccn2)cnn1-c1ccccc1 (stereo not drawn)	LMP1 NFkB inh 55, NR2E3 ag-2 84, TROY signal inh 85 | NR2E3 ag conf inactive | VP16 counter inactive
Cc1ccccc1-c1cnc2c(c1)C(=O)N([C@H](C)CO)C[C@@H](C)[C@H](CN(C)C(=O)c1ccncc1)O2	none (no result: NR2E3 ag-1, HIF act)
CCn1cc(CNC(=O)c2ccc(OC3CCN(Cc4ccccn4)CC3)cc2)cn1	none
COc1cccc(/C=C2\CCc3ccccc3C2=O)c1	none
CC(C)CC(=O)/C(=C/c1ccc(N(C)C)cc1)n1cncn1	none
CCCSc1nc2c([nH]1)c(=O)n(C)c(=S)n2C	none (no result: NR2E3 ag-1, HIF act)
Cc1ccc(NC(=O)Nc2cccc([N+](=O)[O-])c2)cc1F	none
O=C(Nc1nc(-c2ccccc2)cs1)c1ccccc1NS(=O)(=O)c1ccc(F)cc1	LMP1 NFkB inh inconclusive, NR2E3 ag-2 95 | NR2E3 ag conf 99 | VP16 counter 85
CCC(C)c1ccc(C(C)NC(=S)NC2CCCCC2)cc1 (stereo not drawn)	NR2E3 ag-2 85 | NR2E3 ag conf inactive | VP16 counter inactive
Cc1cccc(S(=O)(=O)NC(=O)C2(C)CCN2C(=O)CCC2CCCC2)c1 (stereo not drawn)	none (no result: LMP1 NFkB inh, NR2E3 ag-1, HIF act)
Cc1nnc(NC(=O)c2cccc(F)c2)s1	none
